Test results published in ChEMBL document CHEMBL1122411 (J Med Chem, 1983).

Tests used:
[1] = species on record: Mus musculus; test: Percentage increase in life span after 10-24 days; assay type: functional
Method in brief: (§1)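 Male B6D2F1J mice (20–25 g), randomized after i.p. inoculation with 10^5 L1210 ascitic leukemia cells on day 0. Drug in water, pH 7.5–8.0, given i.p. on a q2d×5, qd×9 (from day 1) or b.i.d.×10 schedule; 5 mice per group. %ILS = [(T/C) − 1]100 from median survival days of treated versus control mice. Range is survival days.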

[2] = tested on: Mus musculus; test: Toxicity in mice after 12-22 days at a dose of 60 mg/kg/day; value is 21/9; assay type: functional
[3] = molecular target: Dihydrofolate reductase (Lactobacillus casei) (UniProt P00381); conditions: Lacticaseibacillus casei
Dihydrofolate reductase (Lactobacillus casei), sequence (P00381 whole entry): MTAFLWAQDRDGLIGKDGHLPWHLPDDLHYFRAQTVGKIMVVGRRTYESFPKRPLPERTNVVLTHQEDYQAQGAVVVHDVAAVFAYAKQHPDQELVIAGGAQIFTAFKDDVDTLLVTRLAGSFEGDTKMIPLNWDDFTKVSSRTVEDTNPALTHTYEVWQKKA

[4] = tested on: Mus musculus; test: Weight change on day 7 in L1210 Lymphoid Leukemia in mice at a dose of 12 mg/kg/day (b.i.d. x10); assay type: functional
Method in brief: (§2)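 Male B6D2F₁J mice (20–25 g) bearing ip L1210 ascites (10⁵ cells, day 0) were used, 5 per group. Drug was given ip in water at pH 7.5–8.0 from day 1 on q2d×5, qd×9 or b.i.d.×10 schedules. Animals were weighed after 7 days and percent weight change recorded.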

[5] = tested on: Mus musculus; test: Toxicity in mice after 10-24 days at a dose of 15 mg/kg/day; value is 21/9; assay type: functional
[6] = Tested for substrate activity of compound for Carboxypeptidase G1; parameters: species or system Mus musculus
Method in brief: (§3)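 Cleavage by carboxypeptidase G₁ was followed as the A320 change on release of the pteroate. Conditions were 37 °C in 0.05 M potassium phosphate, pH 6.7, with 100 μM ZnSO₄. Enzyme was diluted in 1% BSA to give ΔA320 of 0.02–0.2/min. Km and Vmax came from Lineweaver-Burk plots. Ki came from competitive runs varying analogue against fixed MTX, or vice versa.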

[7] = species on record: Mus musculus; test: Percentage increase in life span after 12-22 days; assay type: functional; method in brief: as §1
[8] = tested on: Mus musculus; test: Toxicity in mice after 9-11 days at a dose of 2 mg/kg/day; value is 10/8.5; assay type: functional
[9] = tested on: Mus musculus; test: Weight change on day 7 in L1210 Lymphoid Leukemia in mice at a dose of 2 mg/kg/day (qdx9); assay type: functional; method in brief: as §2
[10] = molecular target: T1, Dihydrofolate reductase (Mus musculus) (UniProt P00375); test: Binding affinity to Dihydrofolate reductase of L1210/R71 using spectrophotometric assay
T1 sequence (whole entry): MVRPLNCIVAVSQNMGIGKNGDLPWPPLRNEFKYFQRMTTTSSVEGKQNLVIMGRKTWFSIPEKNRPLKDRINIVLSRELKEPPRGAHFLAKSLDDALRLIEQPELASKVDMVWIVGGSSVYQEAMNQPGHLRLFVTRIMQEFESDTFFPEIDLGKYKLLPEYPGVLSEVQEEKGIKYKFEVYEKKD
Method in brief: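 The enzyme was isolated from MTX-resistant L1210/R71 cultured cells and purified on MTX-agarose. The assay measured ΔA340 at 22 °C in 0.1 M Tris, pH 7.0, with 62 nM enzyme. Enzyme was preincubated 2 min with inhibitor and NADPH, and dihydrofolate was then added to start the reaction. ID₅₀ determined.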

[11] = tested on: Mus musculus; test: Toxicity in mice after 17-19 days at a dose of 40 mg/kg/day; value is 18/9; assay type: functional
[12] = species on record: Mus musculus; test: Percentage increase in life span after 8-17 days; assay type: functional; method in brief: as §1
[13] = tested on: Mus musculus; test: Toxicity in mice after 12-19 days at a dose of 8 mg/kg/day; value is 12/8.5; assay type: functional
[14] = species on record: Mus musculus; test: (§4) Percentage increase in life span after 12-20 days; assay type: functional; method in brief: as §1
[15] = tested on: Mus musculus; test: Toxicity in mice after 12-20 days at a dose of 20 mg/kg/day; value is 13/9; assay type: functional
[16] = tested on: L1210; test: cytotoxicity against L1210 cells; assay type: functional; conditions: Mus musculus, read-out: ID50 (the source's name)
[17] = species on record: Mus musculus; test: Percentage increase in life span after 9-24 days; assay type: functional; method in brief: as §1
[18] = species on record: Mus musculus; test: Percentage increase in life span after 12-19 days; assay type: functional; method in brief: as §1
[19] = tested on: Mus musculus; test: Weight change on day 7 in L1210 Lymphoid Leukemia in mice at a dose of 20 mg/kg/day (qdx9); assay type: functional; method in brief: as §2
[20] = tested on: Mus musculus; test: Weight change on day 7 in L1210 Lymphoid Leukemia in mice at a dose of 9 mg/kg/day (b.i.d. x10); assay type: functional
Method in brief: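 L1210 ascitic leukemia was implanted i.p. (10⁵ cells, day 0) in male B6D2F1J mice of 20–25 g, 5 per group. Dosing was b.i.d.×10, except that on days 5 and 6 a single double-dose injection was given. The % weight change was recorded at day 7.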

[21] = tested on: Carboxypeptidase G1 (Pseudomonas); test: Tested for substrate activity of compound for Carboxypeptidase G1
[22] = molecular target: Dihydrofolate reductase (Lactobacillus casei) (UniProt P00381); conditions: Lacticaseibacillus casei; remark: listed apart in the source
[23] = tested on: Mus musculus; test: Weight change on day 7 in L1210 Lymphoid Leukemia in mice at a dose of 40 mg/kg/day (qdx9); assay type: functional
Method in brief: (§5)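 Male B6D2F1J mice (20–25 g) were inoculated i.p. with 10⁵ L1210 ascites cells on day 0 and randomized into groups of 5. Drug in water at pH 7.5–8.0 was given i.p. daily for 9 days (qd×9) from day 1. Animals were weighed after 7 days, and the % body-weight change was recorded under a standard NCI protocol.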

[24] = tested on: Mus musculus; test: Toxicity in mice after 12-16 days at a dose of 20 mg/kg/day; value is 14/9; assay type: functional
[25] = species on record: Mus musculus; test: Percentage increase in life span after 17-19 days; assay type: functional; method in brief: as §1
[26] = species on record: Mus musculus; test: as §4; assay type: functional; method in brief: as §1; remark: listed apart in the source
[27] = species on record: Mus musculus; test: Percentage increase in life span after 9-11 days; assay type: functional; method in brief: as §1
[28] = tested on: Mus musculus; test: Weight change on day 7 in L1210 Lymphoid Leukemia in mice at a dose of 60 mg/kg/day (qdx9); assay type: functional; method in brief: as §5
[29] = species on record: Mus musculus; test: Percentage increase in life span after 12-16 days; assay type: functional; method in brief: as §1
[30] = tested on: Mus musculus; test: Toxicity in mice after 8-17 days at a dose of 4 mg/kg/day; value is 11/8.5; assay type: functional
[31] = tested on: Mus musculus; test: Weight change on day 7 in L1210 Lymphoid Leukemia in mice at a dose of 15 mg/kg/day (b.i.d. x10); assay type: functional; method in brief: as §2
[32] = tested on: Mus musculus; test: Weight change on day 7 in L1210 Lymphoid Leukemia in mice at a dose of 8 mg/kg/day (qdx9); assay type: functional; method in brief: as §5
[33] = tested on: Mus musculus; test: Toxicity in mice after 12-20 days at a dose of 40 mg/kg/day; value is 14/9; assay type: functional
[34] = molecular target: T1, Dihydrofolate reductase (Mus musculus); test: Binding affinity to Dihydrofolate reductase of L1210 cell line using [H]MTX as radioligand; assay type: cell-based
Method in brief: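 Competitive [³H]MTX binding to dihydrofolate reductase from L1210 leukemia. Ascites cells from tumor-bearing mice were washed and lysed before use. The assay ran at 37 °C in 0.1 M potassium phosphate, pH 6.8. ID₅₀ was read as inhibition of radioligand binding, with MTX included in each experiment.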

[35] = tested on: Mus musculus; test: Toxicity in mice after 16-18 days at a dose of 9 mg/kg/day; value is 17/9; assay type: functional
[36] = molecular target: T1, Dihydrofolate reductase (Mus musculus)
[37] = tested on: Mus musculus; test: Weight change on day 7 in L1210 Lymphoid Leukemia in mice at a dose of 4 mg/kg/day (qdx9); assay type: functional; method in brief: as §5
[38] = species on record: Mus musculus; test: Percentage increase in life span after 16-18 days; assay type: functional; method in brief: as §1
[39] = tested on: Mus musculus; test: Toxicity in mice after 9-24 days at a dose of 12 mg/kg/day; value is 18/9; assay type: functional
[40] = Tested for substrate activity of compound for Carboxypeptidase G1 (exp 2); method in brief: as §3

## CN(Cc1cnc2nc(N)nc(N)c2n1)c1ccc(C(=O)NC(CCCC(=O)O)C(=O)O)cc1 (stereo unspecified)
[1]
  ILS: 133%
[2]
  T/C: 21
[3]
  ID50: 12 nM
[4]
  Weight change: -3%
[5]
  T/C: 21
[6]
  Ki: 2770 nM
[7]
  ILS: 133%
[8]
  T/C: 10
[9]
  Weight change: 10%
[10]
  ID50: 39 nM
[11]
  T/C: 18
[12]
  ILS: 29%
[13]
  T/C: 12
[14]
  ILS: 44%
[15]
  T/C: 13
[16]
  IC50: 30 nM
[17]
  ILS: 100%
[18]
  ILS: 41%
[19]
  Weight change: 7%
[20]
  Weight change: -3%
[21]
  Km: 196 µM
  Vmax: 0.124 min⁻¹
[22]
  ID50: 6.9 nM
[23]
  Weight change: 2%
[24]
  T/C: 14
[25]
  ILS: 100%
[26]
  ILS: 55%
[27]
  ILS: 18%
[28]
  Weight change: -6%
[29]
  ILS: 56%
[30]
  T/C: 11
[31]
  Weight change: -7%
[32]
  Weight change: 2%
[33]
  T/C: 14
[34]
  ID50: 1.4 nM
[35]
  T/C: 17
[36]
  ID50: 6.7 nM
[37]
  Weight change: 7%
[38]
  ILS: 89%
[39]
  T/C: 18
[40]
  Ki: 3220 nM
